Data published in ChEMBL document CHEMBL1154927, “Photooxidation and Phototoxicity of pi-extended squaraines” (J Med Chem, 2010).
Each block holds one compound with its values, some of them ahead of it. Calls of active or inactive are those of the source. The rule behind the calls is not given here.

Key:
HeLa [1] = test: Cytotoxicity against human HeLa cells under dark condition after 24 hrs by resazurin proliferation assay; assay type: cell-based
Summary of the method: (§1)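 Cells were seeded to reach plateau growth: HeLa and B78-H1 at 5000, HepG2 and MCF-7 at 7000 cells/well. They were exposed to increasing squaraine concentrations in the dark, with compound from DMSO diluted in medium (final DMSO <0.2%). Viability was measured by resazurin fluorescence as RFU treated/RFU untreated × 100. Values are means ± SDs of three independent experiments.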

Mus musculus [2] = test: Toxicity in C57BL/6 mouse bearing mouse B78H1 cells assessed as mortality at 3 umol/kg, iv measured after 1 week; assay type: organism-based; conditions: in vivo, 168 h
Summary of the method: (§2)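 Squaraine given to mice at 3 μmol/kg (the dose used for PDT experiments), formulated in small unilamellar dioleoylphosphatidylcholine liposomes and injected.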

MCF7 [3] = test: Cytotoxicity against human MCF7 cells under dark condition after 24 hrs by resazurin proliferation assay; assay type: cell-based; conditions: mcf7, 24 h; summary of the method: as §1
MCF7 [4] = test: Photocytotoxicity against human MCF7 cells assessed as induction of lipid peroxidation-mediated malondialdehyde production at 1.8 uM for 3 hrs followed by 15 J/mc2 irradiation by TBARS assay relative to untreated control; assay type: functional, cell-based
[5] = Photocytotoxicity against mouse B78H1 cells treated for 3 hrs followed by 15 J/mc2 irradiation measured 24 hrs after irradiation by resazurin proliferation assay; assay type: functional
Summary of the method: (§3)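 Cells were seeded to reach plateau growth: HeLa and B78-H1 at 5000, HepG2 and MCF-7 at 7000 cells/well. They were incubated 3 h with increasing squaraine concentrations (DMSO stock, final DMSO <0.2%, DMSO-matched control), then irradiated 30 min with a metal halogen lamp (15 J/cm2). Resazurin proliferation was read 24 h later as % of untreated fluorescence. IC50 was estimated from dose-response plots; means ± SDs of three independent experiments.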

MCF7 [6] = test: Cytotoxicity against human MCF7 cells under dark condition at 5 uM after 24 hrs by resazurin proliferation assay; assay type: cell-based; conditions: mcf7, 24 h; summary of the method: as §1
HeLa [7] = test: Photocytotoxicity against human HeLa cells treated for 3 hrs followed by 15 J/mc2 irradiation measured 24 hrs after irradiation by resazurin proliferation assay; assay type: functional; summary of the method: as §3
HeLa [8] = test: Cytotoxicity against human HeLa cells under dark condition at 5 uM after 24 hrs by resazurin proliferation assay; assay type: cell-based; summary of the method: as §1
MCF7 [9] = test: Photocytotoxicity against human MCF7 cells assessed as induction of lipid peroxidation-mediated malondialdehyde production at 9.6 uM for 3 hrs followed by 15 J/mc2 irradiation by TBARS assay relative to untreated control; assay type: functional, cell-based
[10] = Cytotoxicity against mouse B78H1 cells under dark condition at 5 uM after 24 hrs by resazurin proliferation assay; assay type: cell-based; conditions: b78h1, 24 h; summary of the method: as §1
HepG2 [11] = test: Cytotoxicity against human HepG2 cells under dark condition after 24 hrs by resazurin proliferation assay; assay type: cell-based; conditions: hepg2, 24 h; summary of the method: as §1
HeLa [12] = test: Photocytotoxicity against human HeLa cells assessed as necrotic cells at 1.5 uM for 3 hrs followed by 15 J/mc2 measured 72 hrs irradiation by propidium iodide staining; assay type: functional, cell-based
Summary of the method: (§4)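 HeLa cells (2.5 × 10^5, six-well) were treated with squaraine the next day and photoactivated. The medium was then replaced with fresh medium containing Hoechst and PI (both 2 μg/mL). Living cells were time-lapse imaged at 37 °C, 5% CO2 over 72 h, with necrotic (PI-red, swollen) and apoptotic (shrinkage, blebbing, apoptotic bodies) morphology scored. Controls had no squaraine.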

HepG2 [13] = test: Photocytotoxicity against human HepG2 cells treated for 3 hrs followed by 15 J/mc2 irradiation measured 24 hrs after irradiation by resazurin proliferation assay; assay type: functional; summary of the method: as §3
[14] = Cytotoxicity against mouse B78H1 cells under dark condition after 24 hrs by resazurin proliferation assay; assay type: cell-based; conditions: b78h1, 24 h; summary of the method: as §1
HeLa [15] = test: Photocytotoxicity against human HeLa cells assessed as cell growth arrest at 1.5 uM for 3 hrs followed by 15 J/mc2 irradiation measured 72 hrs after irradiation by resazurin proliferation assay; assay type: functional, cell-based
Summary of the method: (§5)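 HeLa cells were given squaraine, irradiated with light (15 J/cm2), and followed for up to 72 h after light treatment for proliferation. Controls were cells treated only with light.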

HUVEC = test: Cytotoxicity against HUVEC cells under dark condition after 24 hrs by resazurin proliferation assay; assay type: cell-based; conditions: human
HeLa [16] = test: Cellular uptake in human HeLa cells assessed as localization to nucleus at 1 uM after 4 hrs by confocal laser microscopy; assay type: ADME, cell-based
Summary of the method: (§6)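 HeLa cells seeded (2 × 10^5) on coverslips, treated 24 h later with squaraine for 3 h (figure legend states 4 h), then irradiated with a metal halogen white lamp at 15 J/cm2. Cells were fixed with PFA, permeabilized with Triton X-100 (0.1% in PBS) and nuclei stained with Hoechst. Localization was imaged by confocal laser microscopy.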

Mus musculus [17] = test: Toxicity in C57BL/6 mouse bearing mouse B78H1 cells assessed as behavioral changes at 3 umol/kg, iv measured for 1 week; assay type: organism-based; conditions: in vivo, 168 h; summary of the method: as §2
HeLa [18] = test: Photocytotoxicity against human HeLa cells assessed as necrotic cells at 1.5 uM for 3 hrs followed by 15 J/mc2 irradiation by annexin V/propidium iodide staining-based FACS flow cytometry (Rvb=1.0%); assay type: functional
HeLa [19] = test: Induction of apoptosis in human HeLa cells assessed as apoptotic bodies at 1.5 uM for 3 hrs followed by 15 J/mc2 measured 72 hrs irradiation by propidium iodide staining; assay type: functional, cell-based; summary of the method: as §4
MCF7 [20] = test: Photocytotoxicity against human MCF7 cells treated for 3 hrs followed by 15 J/mc2 irradiation measured 24 hrs after irradiation by resazurin proliferation assay; assay type: functional; summary of the method: as §3
HeLa [21] = test: Cellular uptake in human HeLa cells assessed as localization to cytoplasm at 1 uM after 4 hrs by confocal laser microscopy; assay type: ADME, cell-based; summary of the method: as §6
HeLa [22] = test: Induction of apoptosis in human HeLa cells assessed as caspase 3/7 activation at 1.5 uM for 3 hrs followed by 15 J/mc2; assay type: functional, cell-based
Summary of the method: (§7)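 HeLa cells (5000/well) were incubated 3 h with squaraine and irradiated at 15 J/cm2. Caspase-3/7 activity was measured 2.5, 16 and 22 h after light using a homogeneous fluorogenic reagent (substrate 1:100 in buffer, 1:1 with sample), with ex 485/em 530 nm. Values are means ± SDs of at least two independent experiments.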

HeLa [23] = test: Photocytotoxicity against human HeLa cells assessed as induction of lipid peroxidation-mediated malondialdehyde production at 1.8 uM for 3 hrs followed by 15 J/mc2 irradiation by TBARS assay relative to untreated control; assay type: functional
HepG2 [24] = test: Cytotoxicity against human HepG2 cells under dark condition at 5 uM after 24 hrs by resazurin proliferation assay; assay type: cell-based; conditions: hepg2, 24 h; summary of the method: as §1
HeLa [25] = test: Photocytotoxicity against human HeLa cells assessed as apoptotic cells at 1.5 uM for 3 hrs followed by 15 J/mc2 irradiation by annexin V/propidium iodide staining-based FACS flow cytometry (Rvb=1.3%); assay type: functional
HeLa [26] = test: Photocytotoxicity against human HeLa cells assessed as cell growth arrest at 9.6 uM for 3 hrs followed by 15 J/mc2 irradiation measured 72 hrs after irradiation by resazurin proliferation assay; assay type: functional, cell-based; summary of the method: as §5
HeLa [27] = test: Induction of apoptosis in human HeLa cells assessed as apoptotic bodies at 9.6 uM for 3 hrs followed by 15 J/mc2 measured 72 hrs irradiation by propidium iodide staining; assay type: functional, cell-based; summary of the method: as §4
HeLa [28] = test: Induction of apoptosis in human HeLa cells assessed as caspase 3/7 activation at 9.6 uM for 3 hrs followed by 15 J/mc2; assay type: functional, cell-based; summary of the method: as §7
HeLa [29] = test: Photocytotoxicity against human HeLa cells assessed as apoptotic cells at 9.6 uM for 3 hrs followed by 15 J/mc2 irradiation by annexin V/propidium iodide staining-based FACS flow cytometry (Rvb=1.3%); assay type: functional
HeLa [30] = test: Photocytotoxicity against human HeLa cells assessed as necrotic cells at 9.6 uM for 3 hrs followed by 15 J/mc2 irradiation by annexin V/propidium iodide staining-based FACS flow cytometry (Rvb=1.0%); assay type: functional
HeLa [31] = test: Cellular uptake in human HeLa cells assessed as localization to cytoplasm at 8 uM after 4 hrs by confocal laser microscopy; assay type: ADME, cell-based; summary of the method: as §6
HeLa [32] = test: Photocytotoxicity against human HeLa cells assessed as necrotic cells at 9.6 uM for 3 hrs followed by 15 J/mc2 measured 72 hrs irradiation by propidium iodide staining; assay type: functional, cell-based; summary of the method: as §4
HeLa [33] = test: Cellular uptake in human HeLa cells assessed as localization to nucleus at 8 uM after 4 hrs by confocal laser microscopy; assay type: ADME, cell-based; summary of the method: as §6
HeLa [34] = test: Photocytotoxicity against human HeLa cells assessed as induction of lipid peroxidation-mediated malondialdehyde production at 9.6 uM for 3 hrs followed by 15 J/mc2 irradiation by TBARS assay relative to untreated control; assay type: functional

SMILES: CCCCCCN1/C(=C/C2=C([O-])C(=C\c3sc4ccccc4[n+]3CCCCCC)/C2=O)Sc2ccccc21
Activity (HeLa [1]): Non-toxic
Activity (Mus musculus [2]): Non-toxic
Activity (MCF7 [3]): Non-toxic
Activity (MCF7 [4]): Active
Activity [5]: 80%
Activity (MCF7 [6]): Toxic
Activity (HeLa [7]): 80%
Activity (HeLa [8]): Toxic
Activity (MCF7 [9]): Active
Activity [10]: Toxic
Activity (HepG2 [11]): Non-toxic
Activity (HeLa [12]): Active
Activity (HepG2 [13]): 80%
Activity [14]: Non-toxic
Activity (HeLa [15]): Active
Activity (HUVEC): Non-toxic
Drug uptake (HeLa [16]): Not Active
Activity (Mus musculus [17]): Non-toxic
Activity (HeLa [18]): 9.5%
Activity (HeLa [19]): Active
Activity (MCF7 [20]): 80%
Drug uptake (HeLa [21]): Active
Activity (HeLa [22]): Active
fold change (FC) (HeLa [23]): 4
Activity (HepG2 [24]): Toxic
Activity (HeLa [25]): 3.9%

Drug uptake (HeLa [31]): Active
Drug uptake (HeLa [33]): Not Active
SMILES: CCCCCC[n+]1c(/C=C2\C(=O)C(c3ccc(-c4ccc(-c5ccc(C6=C([O-])/C(=C\c7sc8ccccc8[n+]7CCCCCC)C6=O)s5)s4)s3)=C2[O-])sc2ccccc21
Activity (HeLa [26]): Active
Activity (HeLa [27]): Active
Activity (MCF7 [4]): Active
Activity (HeLa [28]): Active
Activity (HeLa [29]): 8.8%
Activity (MCF7 [9]): Active
Activity (HeLa [30]): 25.9%
Activity (HeLa [32]): Active
fold change (FC) (HeLa [34]): 4
